Measured values reported in article PMC9072748 (RSC Advances, 2019).
Where two headings read alike, the source gives them in different places.

Assays:
CT-DNA [1] = assay: Viscosity measurements of CT-DNA; settings: 5.0 mM Tris–HCl buffer, pH 7.2; 1.0–6.0 mM
In short: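 Sonicated CT-DNA held at constant concentration (5.0 mM) with added test compound, EtBr as reference. After 15 min equilibration, flow time measured in triplicate with a stopwatch. η = (t − t0)/t0, with t0 the flow time of buffer alone. Results plotted as (η/η0)^1/3 versus binding ratio.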

BSA = BSA (Bos taurus, UniProt P02769); assay: BSA tryptophan fluorescence quenching titration; assay type: binding, Bovine; settings: for number of binding sites, n / binding constant K F × 10^−5: Scatchard equation; for binding constant K F × 10^−5: head: KF × 10^−5; for Stern–Volmer quenching constant K sv × 10^−5: Tris–HCl/50 mM NaCl pH 7.2, head: Ksv × 10^−5; for bimolecular quenching rate constant k q × 10^−10: head: kq × 10^−10
Chain of BSA (P02769 25-607): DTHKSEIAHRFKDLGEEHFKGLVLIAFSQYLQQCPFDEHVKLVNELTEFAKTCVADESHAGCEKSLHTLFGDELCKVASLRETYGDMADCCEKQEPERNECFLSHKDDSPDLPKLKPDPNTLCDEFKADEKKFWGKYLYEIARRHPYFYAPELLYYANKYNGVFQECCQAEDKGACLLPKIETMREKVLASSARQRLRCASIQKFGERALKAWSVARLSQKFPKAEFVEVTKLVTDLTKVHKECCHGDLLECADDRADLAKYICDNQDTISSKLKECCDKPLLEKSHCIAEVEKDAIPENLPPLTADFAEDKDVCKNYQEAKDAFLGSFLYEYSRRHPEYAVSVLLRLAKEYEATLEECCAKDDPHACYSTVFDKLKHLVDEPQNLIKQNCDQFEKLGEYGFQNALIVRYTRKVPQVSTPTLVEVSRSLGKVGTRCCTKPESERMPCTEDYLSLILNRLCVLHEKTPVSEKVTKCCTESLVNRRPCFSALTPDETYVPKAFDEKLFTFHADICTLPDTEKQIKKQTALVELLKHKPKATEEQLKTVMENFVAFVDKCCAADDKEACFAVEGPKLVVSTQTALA
In short: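 BSA stock (10.4 μM) made in 5.0 mM Tris–HCl/50 mM NaCl, pH 7.2, with concentration set from A278 (ε 4.4 × 10^4 M−1 cm−1). Equilibrated buffered BSA with test compound at 0–130 μM at room temperature. Excitation 278 nm; tryptophan emission read over 250–450 nm. Ksv taken from the slope of Io/I versus [Q].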

CT-DNA [2] = assay: Fluorescence EtBr exchange titration on CT-DNA; assay type: binding; settings: for Stern–Volmer quenching constant K sv × 10^−3: Tris–HCl buffer pH 7.2, head: Ksv × 10^−3; for bimolecular quenching rate constant k q × 10^−13: τ0 = 23 ns, head: kq × 10^−13
In short: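 CT-DNA (10 μM) premixed with EtBr (10 μM) in 5.0 mM Tris–HCl/50 mM NaCl, pH 7.2, then held 4 h at 4 °C. Titrated with incremental aliquots of 5.0 mM test-compound stock in 50% DMSO. Excitation 500 nm; emission decrease recorded over 520–700 nm. Filter-effect corrections applied. DNA concentration set from A260 (ε ≈ 6600 M−1 cm−1).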

HepG2 cells [3] = assay: MTT cytotoxicity assay on HepG2 cells; assay type: cell-based, human; settings: 24 h incubation
In short: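 HepG2 grown in DMEM with 10% FBS and penicillin/streptomycin (100 μg mL−1 each) at 37 °C, 5% CO2. Seeded at 1 × 10^4 cells/mL, 24 h, then exposed to test compound at 10–50 μM (10 μM steps) for 24 h. MTT (5 mg mL−1 in PBS) added for 2–4 h; formazan dissolved in DMSO; read at 560 nm against 1% DMSO control. IC50 from nonlinear regression of % viability versus concentration.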

HepG2 cells [4] = settings: cited from earlier work

For `CC[n+]1c(-c2ccccc2)c2cc(N)ccc2c2ccc(N)cc21.[Br-]` [EtBr, 3,8-diamino-5-ethyl-6-phenylphenanthridinium bromide], the “relative viscosity of CT-DNA solutions with increasing concentration” value (CT-DNA [1]) was “increased dramatically”.
In the case of `[Cl][Pt][Cl].c1ccc(-c2nc3cc4ccccc4cc3nc2-c2ccccn2)nc1` [bbqPtCl2], the “number of binding sites, n” value (BSA) is reported as 1.01 ± 0.05, the “binding constant K F × 10^−5” value (BSA) is reported as 5.34 ± 0.10 M^−1 and the “Stern–Volmer quenching constant K sv × 10^−5” value (BSA) is reported as 4.78 ± 0.19 M^−1. For the same compound, the “bimolecular quenching rate constant k q × 10^−10” value (BSA) was 9.61 ± 0.5 M^−1 s^−1, the “Stern–Volmer quenching constant K sv × 10^−3” value (CT-DNA [2]) was 5.49 ± 0.07 M^−1 and the “bimolecular quenching rate constant k q × 10^−13” value (CT-DNA [2]) was 2.52 ± 0.22 M^−1 s^−1. It also gave an IC50 (HepG2 cells [3]) of 17.4 ± 2 µM.
For `[Cl][Pt][Cl].c1ccc(-c2nc3ccccc3nc2-c2ccccn2)nc1` [bpqPtCl2], the “number of binding sites, n” value (BSA) was 0.98 ± 0.03, the “binding constant K F × 10^−5” value (BSA) was 1.93 ± 0.02 M^−1 and the “Stern–Volmer quenching constant K sv × 10^−5” value (BSA) was 2.47 ± 0.03 M^−1. The “bimolecular quenching rate constant k q × 10^−10” value (BSA) was 4.97 ± 0.2 M^−1 s^−1, the “Stern–Volmer quenching constant K sv × 10^−3” value (CT-DNA [2]) was 2.43 ± 0.02 M^−1 and the “bimolecular quenching rate constant k q × 10^−13” value (CT-DNA [2]) was 1.06 ± 0.10 M^−1 s^−1. The IC50 (HepG2 cells [3]) was 15.7 ± 1.6 µM.
For `N.N.[Cl][Pt][Cl]` [cisplatin], the IC50 (HepG2 cells [4]) is listed as 17.9 ± 2.1 µM.
With `Cc1cc2nc(-c3ccccn3)c(-c3ccccn3)nc2cc1C.[Cl][Pt][Cl]` [dmbpqPtCl2] the “number of binding sites, n” value (BSA) was 0.98 ± 0.03, the “binding constant K F × 10^−5” value (BSA) was 2.97 ± 0.07 M^−1 and the “Stern–Volmer quenching constant K sv × 10^−5” value (BSA) was 3.47 ± 0.11 M^−1. The “bimolecular quenching rate constant k q × 10^−10” value (BSA) was 6.98 ± 0.3 M^−1 s^−1, the “Stern–Volmer quenching constant K sv × 10^−3” value (CT-DNA [2]) was 3.26 ± 0.05 M^−1 and the “bimolecular quenching rate constant k q × 10^−13” value (CT-DNA [2]) was 1.47 ± 0.16 M^−1 s^−1. For the same compound, the IC50 (HepG2 cells [3]) was 14.9 ± 1.4 µM.
